Rows were chosen to be rich in hits. Some 3.1% of all compounds tested hit in one or more screens of this group.
UHRF1 binding: blocks human UHRF1 binding to methylated DNA | inhibition, % at 4.4 µM | Q96T88 | UHRF1 binding to methylated oligo, TR-FRET | actives 0.75% (n = 370,000); in the data active = inhibition above about 21%;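 note: UHRF1 SRA domain binding a hemimethylated CpG hairpin DNA probe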
LEDGF integ inh: blocks HIV-1 LEDGF/p75-dependent DNA integration. TR-FRET IN-LEDGF/p75 DNA integration, Eu/Cy5. inhibition, % at 3.7 µM. actives 0.64% (n = 370,000);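 active = inhibition above the screen-wide mean plus 3 SD, cut at about 13% in these data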;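 note: signal is the Cy5 over europium emission ratio at 671 and 618 nm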
MBD2 DNA inh: inhibitors of human MBD2 binding to methylated oligonucleotide | TR-FRET | AID 686964 | actives 0.31% (n = 370,000) | inhibition, % at 4.4 µM | Q9UBB5; in the data active = inhibition above about 13%
PRMT1 FP inh: blocks human protein arginine methyltransferase 1; actives 1.3% (n = 370,000); Q99873; inhibition, % at 2.79 µM; recombinant PRMT1, activity-based probe fluorescence polarization;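 active = inhibition above about 21% made by adding two undisclosed values, limit read from the data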
ABHD5-PLIN5 inh: inhibitors of human ABHD5-perilipin-5 interaction; Split G. princeps luciferase complementation, luminescence, 4 h; inhibition, % at 4 µM; actives 0.78% (n = 360,000);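 active = inhibition above the mean inhibition across every tested compound plus 3 SD, cut at about 22% in these data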
RBBP9 inhibitor: blocks human serine hydrolase RBBP9; O75884; recombinant RBBP9, FP-Rh probe fluorescence polarization; inhibition, % at 7.94 µM; actives 0.2% (n = 220,000); AID 1515;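 active = inhibition above the campaign mean of all tested compounds plus 3 SD, cut at about 14% in these data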
Target sequence (O75884 whole entry, looked up): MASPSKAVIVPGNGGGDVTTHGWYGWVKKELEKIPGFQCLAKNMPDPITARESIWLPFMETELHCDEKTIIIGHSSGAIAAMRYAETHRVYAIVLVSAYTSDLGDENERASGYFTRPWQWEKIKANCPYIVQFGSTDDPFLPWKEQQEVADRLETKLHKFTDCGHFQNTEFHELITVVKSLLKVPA
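Assay system: recombinant human RBBP9; Reagent: Serine-hydrolase probe FP-Rh, 375 nM pre-mixing; Doses: 7.94 µM single dose, 0.794% DMSO; Incubation: 30 min then 45 min, 25 °C; Detection: fluorescence polarization (mP), excitation 525 nm, emission 598 nm; Evaluation: percent inhibition from mP, scaled between DMSO and no-protein wells.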
ABHD5-PLIN5 conf: ABHD5-PLIN5 interaction inhibition, confirmed | actives 67% (n = 2,200) | AID 651612 | biochemical ABHD5-PLIN5 interaction, luminescence | shares compounds with ABHD5-PLIN5 inh | inhibition, % at 4 µM; in the data active = inhibition above about 23%
HNF4 split-luc: active in HNF4 split-luciferase counter-screen for ABHD5-PLIN5 inhibitors; shares compounds with ABHD5-PLIN5 inh; HNF4 dimerization, luminescence, biochemical; inhibition, % at 4 µM; actives 77% (n = 2,200); AID 651674;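 active = mean inhibition across replicate wells exceeding the computed hit threshold, cut at about 13% in these data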;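 note: light from luciferase halves that rejoin when HNF4 fusion proteins dimerize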
Target sequence (P41235 whole entry, looked up, the tested form may be a part): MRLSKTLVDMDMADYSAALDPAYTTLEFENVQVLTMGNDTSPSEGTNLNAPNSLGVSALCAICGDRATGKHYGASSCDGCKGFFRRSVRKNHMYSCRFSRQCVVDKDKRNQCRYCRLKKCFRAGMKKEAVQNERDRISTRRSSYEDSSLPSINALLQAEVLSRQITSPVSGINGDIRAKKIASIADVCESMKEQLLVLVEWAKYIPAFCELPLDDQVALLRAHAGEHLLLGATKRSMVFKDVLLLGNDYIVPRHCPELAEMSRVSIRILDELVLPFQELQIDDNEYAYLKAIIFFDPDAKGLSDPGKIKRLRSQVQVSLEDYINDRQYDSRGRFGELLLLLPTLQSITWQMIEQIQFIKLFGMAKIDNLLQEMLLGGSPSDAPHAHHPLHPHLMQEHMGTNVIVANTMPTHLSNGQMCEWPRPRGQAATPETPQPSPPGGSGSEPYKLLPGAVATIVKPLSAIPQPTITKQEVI
Of the large screens only hits and unclear results are named; the others gave an inactive call (follow-up assays come after a bar, where shown).

Cc1ccc(NC(=O)C2CC3CCC2C3)c(C)c1 (configuration not stated)	none (no result: ABHD5-PLIN5 inh, RBBP9 inhibitor)
CCC(C)N(C(=O)CSc1nnc(-c2cccnc2)n1C1CCCCC1)C(C)CC (configuration not stated)	none (no result: ABHD5-PLIN5 inh, RBBP9 inhibitor)
COc1cccc(CNc2nc3cc(-c4ccc(C(=O)N5CCN(C)CC5)cc4)sc3c(=O)n2C)c1	ABHD5-PLIN5 inh 24 (no result: RBBP9 inhibitor) | ABHD5-PLIN5 conf inactive | HNF4 split-luc inactive
S=C(Nc1ccc(Cl)c(Cl)c1)N1CCCC1	none (no result: RBBP9 inhibitor)
CCn1c(SCC(=O)Nc2ccc(C)cc2)nnc1-c1ccccn1	none
CCOc1ccc(N)c(SSc2cc(OCC)ccc2N)c1	PRMT1 FP inh 86, ABHD5-PLIN5 inh 73 (no result: RBBP9 inhibitor) | ABHD5-PLIN5 conf 82 | HNF4 split-luc 97
COc1ccc(NCc2nc3ccccc3n2CCOc2ccccc2)cc1	ABHD5-PLIN5 inh 29 | ABHD5-PLIN5 conf inactive | HNF4 split-luc inactive
COc1ccc(N2C3=C(CC4=C2CCCC4=O)C(=O)CCC3)cc1	none
NC(=O)CCN1CCN(CCOC2Cc3cc(Cl)ccc3Sc3ccccc32)CC1 (configuration not stated)	ABHD5-PLIN5 inh 25 | ABHD5-PLIN5 conf 22 | HNF4 split-luc inactive
COCc1cc(CNC(=O)C2CCC(=O)N(Cc3ccccc3OC)C2)[nH]n1 (configuration not stated)	ABHD5-PLIN5 inh 24 (no result: RBBP9 inhibitor) | ABHD5-PLIN5 conf inactive | HNF4 split-luc inactive
CN(C)C(=O)CCc1nc2sc3c(c2c(=O)[nH]1)CCCC3	none
COc1ccc2c(c1)CCCN2C(=O)C1CCCN(S(=O)(=O)c2cccs2)C1 (configuration not stated)	none (no result: ABHD5-PLIN5 inh, RBBP9 inhibitor)
O=C(/C=C/c1ccccc1F)c1cccc([N+](=O)[O-])c1	ABHD5-PLIN5 inh 70 | ABHD5-PLIN5 conf 100 | HNF4 split-luc 99
CC1C/C(=C/c2ccncc2)C(=O)/C(=C/c2ccncc2)C1 (configuration not stated)	ABHD5-PLIN5 inh 96 | ABHD5-PLIN5 conf 103 | HNF4 split-luc 106
CCCc1nnc(NC(=O)c2nc(S(=O)(=O)Cc3cccc(C)c3)ncc2Cl)s1	ABHD5-PLIN5 inh 28 (no result: RBBP9 inhibitor) | ABHD5-PLIN5 conf 74 | HNF4 split-luc 42
Cc1cccn2c(=O)c3cc(C#N)c(=NC(=O)c4ccco4)n(Cc4ccco4)c3nc12	ABHD5-PLIN5 inh 39 | ABHD5-PLIN5 conf 23 | HNF4 split-luc 54
Cc1cccc(NC(=O)CSCC(=O)Nc2cc(Cl)ccc2N2CCN(C)CC2)c1	none (no result: RBBP9 inhibitor)
CN(C)c1ccc(-n2cccc2/C=C/[N+](=O)[O-])cc1	ABHD5-PLIN5 inh 52 | ABHD5-PLIN5 conf 82 | HNF4 split-luc 71
Cc1sc2nc(SCC(=O)Nc3c(C)n(C)n(-c4ccccc4)c3=O)n(C)c(=O)c2c1C	ABHD5-PLIN5 inh 24 | ABHD5-PLIN5 conf inactive | HNF4 split-luc inactive
CCOc1ncccc1C(=O)Nc1ccc(F)c(F)c1	none
COc1ccc2c(c1)CCCN2C(=O)C1CCCN(S(=O)(=O)c2ccc(Cl)s2)C1 (configuration not stated)	none (no result: ABHD5-PLIN5 inh, RBBP9 inhibitor)
CC(=O)Nc1ccc(SCC(=O)c2cc(C)n(-c3ccccc3)c2C)cc1	none
COc1ccc(OC)c(NC(=O)c2nc(S(=O)(=O)Cc3ccccc3)ncc2Cl)c1	ABHD5-PLIN5 inh 50 (no result: RBBP9 inhibitor) | ABHD5-PLIN5 conf 93 | HNF4 split-luc 87
CC1=CC(=O)N(c2ccn(C)n2)C1=O	ABHD5-PLIN5 inh 25 | ABHD5-PLIN5 conf 36 | HNF4 split-luc 39
CC(=O)Oc1c(Br)cc(N(C(C)=O)S(=O)(=O)c2ccccc2)c2ccccc12	ABHD5-PLIN5 inh 45 (no result: RBBP9 inhibitor) | ABHD5-PLIN5 conf 48 | HNF4 split-luc 14
Cc1ccc(Cl)c(NC(=O)COC(=O)CNS(=O)(=O)/C=C/c2ccccc2)c1Cl	ABHD5-PLIN5 inh 44 | ABHD5-PLIN5 conf inactive | HNF4 split-luc inactive
CC(=O)c1cccc([N+](=O)[O-])c1	none (no result: RBBP9 inhibitor)
CCOC(=O)N1CCc2c(sc(NC(=O)CN3CCOCC3)c2C(=O)Nc2ccccc2)C1	ABHD5-PLIN5 inh 23 | ABHD5-PLIN5 conf inactive | HNF4 split-luc inactive
Cc1cc2nc(-c3cccc(Br)c3)c(Cc3ccccc3)n2c(C)c1Br	ABHD5-PLIN5 inh 28 (no result: RBBP9 inhibitor) | ABHD5-PLIN5 conf 32 | HNF4 split-luc 17
CCN(CC)C(=O)[C@H]1C[C@H](CC(=O)NCCN2CCOCC2)C(=O)N2CCc3c([nH]c4cc(-c5ccco5)ccc34)[C@]12C	none (no result: RBBP9 inhibitor)
Cc1cccc(NC(=S)NNC(=O)COc2ccc(Cl)cc2Cl)c1	none
CCN(CC)C(=O)CC[C@H]1CC[C@]2(CCCN(C(=O)c3cccnc3)C2)O1	none (no result: ABHD5-PLIN5 inh, RBBP9 inhibitor)
CC(=O)c1sc(NCc2ccc(C)cc2)nc1C	none (no result: RBBP9 inhibitor)
C=C1C(=O)OC2CC1C(O)CC(C)=CCCC(C)=CC(O)CC2C (configuration not stated)	ABHD5-PLIN5 inh 55 (no result: RBBP9 inhibitor) | ABHD5-PLIN5 conf 81 | HNF4 split-luc 61
CC1CCN(S(=O)(=O)c2ccc(NC(=O)Cc3ccccc3)cc2)CC1	ABHD5-PLIN5 inh 33 | ABHD5-PLIN5 conf 50 | HNF4 split-luc inactive
COc1ccc(C(=O)/C(=C\c2ccco2)N2C=CC=CC2=C(C#N)C#N)cc1	ABHD5-PLIN5 inh 80 (no result: UHRF1 binding, LEDGF integ inh, MBD2 DNA inh, PRMT1 FP inh) | ABHD5-PLIN5 conf 97 | HNF4 split-luc 102
N#CC(C#N)=C1C=CC=CN1/C(=C\c1ccco1)C(=O)c1ccccc1	ABHD5-PLIN5 inh 54 | ABHD5-PLIN5 conf 102 | HNF4 split-luc 110
CCN(CC)Cc1cc(Nc2c3ccccc3nc3c4ccccc4n(C)c23)cc(CN(CC)CC)c1O	PRMT1 FP inh 45, ABHD5-PLIN5 inh 27 (no result: RBBP9 inhibitor) | ABHD5-PLIN5 conf 44 | HNF4 split-luc 29
Cc1ccc(C2=NNC(=O)C(c3ccc(Cl)cc3)C2)cc1 (configuration not stated)	none
C[C@@H]1[C@@H](c2ccccc2)OC(O)([C@H](Cc2ccccc2)NC(=O)OC(C)(C)C)CN1C (some centres not stated)	none (no result: ABHD5-PLIN5 inh, RBBP9 inhibitor)
COc1ccc2c(c(-c3ccccc3)cn2C)c1-c1ccccc1	none (no result: ABHD5-PLIN5 inh, RBBP9 inhibitor)
CC(C)(C)C1=Nn2c(nnc2-c2ccc(C(C)(C)C)cc2)SC1	none (no result: ABHD5-PLIN5 inh, RBBP9 inhibitor)
NC1=NC(=O)/C(=C\c2cc([N+](=O)[O-])ccc2Cl)S1	ABHD5-PLIN5 inh 25 | ABHD5-PLIN5 conf 24 | HNF4 split-luc 19
COCC#Cc1ccc(CC[C@H]2O[C@H]3CC[C@@H](CO)O[C@H]3C[C@H]2n2cc(C3CC3)nn2)cc1	none (no result: ABHD5-PLIN5 inh, RBBP9 inhibitor)
CN(Cc1ccco1)C(=O)CCc1nc2sc3c(c2c(=O)[nH]1)CCCC3	ABHD5-PLIN5 inh 24 (no result: RBBP9 inhibitor) | ABHD5-PLIN5 conf 26 | HNF4 split-luc 43
CCOC(=O)c1c(-n2c(C)cc(C=O)c2C)sc2c1CCCC2	none

Assay outcomes (PubChem)
